# From paper PMC7501995 (Cell metabolism, 2020)
# “Also recorded” adds a separate entry of the source.
# Assays:
# [1] = Plasma concentration and oral bioavailability in mice; assay type: in vivo, mouse
# [2] = system: primary mouse hepatocytes; assay: Gene expression by qRT-PCR in primary hepatocytes; assay type: cell-based
# How it was run: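 Primary hepatocytes from male C57BL/6J, liver-specific glucagon receptor knockout or Txnip-deficient mice, seeded on collagen at 3×10^5 cells/well in serum-free DMEM. After 4 h attachment, medium changed and cells given varying test compound concentrations for 24 h. Pck1/G6pc read in the presence of glucagon. mRNA quantified by qRT-PCR; n = 3 for knockout hepatocytes.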
# human TXNIP promoter = assay type: cell-based; conditions: INS-1 cells, 25 mM glucose, 5 μM, 24 h
# How it was run: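 INS-1 cells transfected with SV40-E-box or SV40-Control firefly plasmid (0.4 µg/mL) plus pRL-TK renilla control (10 ng/mL). After 18 h, switched to 5 mM glucose for 6 h, then to 25 mM glucose. Treated with or without 5 µM test compound for 24 h. Read by dual-luciferase assay; n = 6 independent experiments.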
# [3] = Off-target liability panel; conditions: currently available panel
# C57BL/6J mice = assay: Oral administration in drinking water to wild-type C57BL/6J mice; assay type: in vivo, mouse
# [4] = system: TXNIP expression in human islets; assay type: cell-based
# How it was run: (§1)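 INS-1 cells, C57BL/6J mouse islets (collagenase XI-isolated) or human islets (at least three donors, same-donor controls) kept overnight in 5 mM glucose RPMI 1640. Then incubated 24 h in 25 mM glucose RPMI 1640 with or without 1 µM test compound. TXNIP and related mRNAs measured by qRT-PCR; n = 6 (INS-1) or 3 (mouse islets) independent experiments.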
# [5] = system: primary mouse hepatocytes; assay: Hepatocyte cAMP production; assay type: cell-based
# How it was run: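 Primary hepatocytes came from anesthetized lean chow-fed male C57BL/6J mice, liver-specific glucagon receptor knockout mice, or Txnip-deficient mice. They were plated on collagen at 3 × 10^5 cells/well in serum-free DMEM and left 4 h to attach. Medium was then changed and cells were exposed to graded test-compound concentrations with glucagon for 24h. Cells were washed twice in PBS and harvested in 0.1M HCl. Intracellular cAMP was measured by direct immunoassay; n = 3 independent experiments.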
# [6] = system: polymerase II (Pol II) binding to the TXNIP promoter; assay: Chromatin immunoprecipitation of Pol II in INS-1 cells; assay type: cell-based, rat; conditions: ChIP
# How it was run: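 INS-1 cells crosslinked in 1% formaldehyde/PBS for 15 min, then quenched with glycine. Lysed in SDS/Triton buffer, pH 8.1, with protease inhibitors, and sonicated (10 × 30 s pulses). 500 µg precleared lysate incubated with 4 µg anti-Pol II antibody or control IgG overnight at 4°C; 1/10 kept as input. Complexes captured on Protein A-Sepharose for 3 h, then washed in lysis, wash, LiCl and TE buffers. Regions probed: E-box, upstream TXNIP and IRS2 site. n = 3 independent experiments.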
# [7] = system: TXNIP protein levels in INS-1 cells; assay: TXNIP protein immunoblotting in INS-1 cells; assay type: cell-based, rat; conditions: 24h
# How it was run: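 Rat INS-1 beta-like cells were grown at 37°C in humidified 5% CO2. Whole-cell protein extracts were prepared and protein was quantified by BCA assay. Equal protein amounts were loaded per lane for TXNIP immunoblotting.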
# [8] = system: TXNIP expression in primary mouse islets; assay: TXNIP expression by qPCR in primary mouse islets at high glucose; assay type: cell-based; conditions: 25 mM glucose, 1 μM, 24 h
# How it was run: as §1
# [9] = system: C57BL/6J mice rendered diabetic by multiple low-dose STZ; assay: Multiple low-dose STZ-induced diabetes in C57BL/6J mice; assay type: in vivo, mouse
# [10] = Cellular cytotoxicity assay; assay type: cell-based; conditions: in vitro
# [11] = system: human islet gene expression; assay: RNA sequencing of human islets; assay type: cell-based; conditions: 25 mM glucose, 1 μM
# How it was run: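 Human islets (IIDP; same-donor controls) held overnight at 5 mM glucose, then 24 h at 25 mM glucose with or without 1 µM test compound. RNA extracted with miRNeasy. Libraries prepared as TruSeq stranded mRNA and sequenced single-end at about 43 million reads/sample.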
# L-type calcium channels = assay: Calcium channel blockade; conditions: in contrast to verapamil
# [12] = system: TXNIP mRNA expression in INS-1 cells; assay: TXNIP mRNA expression by qRT-PCR in INS-1 cells; assay type: cell-based; conditions: rat INS-1 cells, 25 mM glucose, 1 μM, 24 h, qPCR
# How it was run: as §1
# [13] = system: primary mouse hepatocytes; assay: Hepatocyte glucose output; assay type: cell-based
# How it was run: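 Hepatocytes were isolated from male C57BL/6J, liver-specific GcgR-knockout or Txnip-deficient mice and plated on collagen at 3 × 10^5 cells/well in serum-free DMEM. After 4 h attachment, they were treated 24h with graded test-compound concentrations. For the last 6h, cells were washed twice in PBS and placed in serum-, glucose- and phenol red-free DMEM, with or without lactate (10 mM) and/or glucagon (100 nM). Medium glucose was read colorimetrically and normalized to total protein; n = 3–4 mice.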
# [14] = C57BL/6J mice, oral 100 mg/kg/day
# [15] = livers of treated C57BL/6J mice
# [16] = male C57BL/6J mice, oral 100 mg/kg/day, 3 weeks
# [17] = GcgR−/−L hepatocytes, glucagon present
smiles,measurement,setting,value
"CS(=O)(=O)NCC1CCCN(c2ncnc3ccc(C(F)(F)F)cc23)C1 (stereo not drawn) [SRI-37330, N-((1-(6-(trifluoromethyl)quinazolin-4-yl)piperidin-3-yl)methyl)methanesulfonamide]",average plasma concentration,"[1]; mice, 100 mg/kg/day in the drinking water",5 µmol/L
same,oral bioavailability,"[1]; mouse, in vivo, po",orally bioavailable
same,effect on glucagon-induced expression of Pck1 and G6pc,[2]; primary hepatocytes of liver-specific glucagon receptor knockout mice (GcgR−/−L),completely blunted
same,glucagon-induced expression of Pck1 and G6pc,"[2]; primary hepatocytes of wild-type C57BL/6J mice, 5 μM, 24h",inhibited
same,TXNIP signaling genes in primary hepatocytes or livers,[2]; primary hepatocytes or livers of treated mice,not affected
same,effect on heterologous SV40 promoter coupled with the TXNIP E-box motif,human TXNIP promoter,confer SRI-37330 responsiveness
same,off-target liabilities,[3],lack of off-target liabilities
same,fasting blood glucose,C57BL/6J mice; [14],"slightly, but significantly lower"
same,fasting serum glucagon,C57BL/6J mice; [14],lower
same,fasting serum insulin,C57BL/6J mice; [14],unchanged
same,non-fasting blood glucose,"C57BL/6J mice; C57BL/6J mice, oral 100 mg/kg/day, within 3 days, persisted 3 weeks",small but significant decrease in blood glucose levels
same,insulin tolerance test (ITT),"C57BL/6J mice; C57BL/6J mice, oral 100 mg/kg/day, 1 U/kg insulin i.p.",remained unaltered
same,intraperitoneal glucose tolerance test (GTT),"C57BL/6J mice; C57BL/6J mice, oral 100 mg/kg/day, 3 g/kg glucose i.p. after 4 h fast",consistently and significantly improved glucose tolerance
same,blood glucose during insulin-induced hypoglycemia,"C57BL/6J mice; fasting mice, 15 min after insulin bolus 1 U/kg",able to maintain their blood glucose levels equally well to untreated controls
same,fatty liver (liver histology),C57BL/6J mice; lean mice,did not lead to any fatty liver
same,liver expression of Pck1 and G6pc,C57BL/6J mice; [15],lower expression
same,liver glycogen content,C57BL/6J mice; [15],higher glycogen content
same,tolerability,"C57BL/6J mice; male C57BL/6J mice, oral 100 mg/kg/day in drinking water, 3 weeks",well tolerated
same,body weight,C57BL/6J mice; [16],no change in body weight
same,gross abnormalities in organs at sacrifice,C57BL/6J mice; [16],no gross abnormalities in any organs
same,safety profile in vivo,"C57BL/6J mice; mouse, in vivo",excellent safety profile in vivo
same,liver and serum triglyceride levels,C57BL/6J mice; treated C57BL/6J mice,lower liver and serum triglyceride levels
same,liver transaminase levels,C57BL/6J mice; treated C57BL/6J mice,did not cause any elevation in liver transaminase levels
same,expression of other arrestin genes ARRB1 and ARRDC3 and of thioredoxin,"[4]; human islets, qRT-PCR, negative controls",not affected
same,TXNIP expression in the context of high glucose,"[4]; isolated human islets, 25 mM glucose, 1 μM, 24 h",significantly inhibit TXNIP expression
same,cAMP production,[5]; [17],no longer able to inhibit hepatocyte glucose output or cAMP production
same,glucagon-induced cAMP production,[5]; primary hepatocytes of TXNIP-deficient mice,maintained its ability to block glucose output and glucagon-induced cAMP production
same,glucagon-induced production of cAMP,"[5]; wild-type primary hepatocytes, 24h, glucagon",significantly downregulated in a dose-dependent manner
same,Pol II binding to the E-box motif region of the TXNIP promoter,[6],effectively inhibited
same,Pol II binding to upstream TXNIP promoter region and to IRS2 site,[6],but not to an upstream TXNIP promoter region or to an established Pol II binding site
same,TXNIP protein levels,[7],inhibited TXNIP protein levels in a dose-dependent manner
same,TXNIP expression in the context of high glucose,[8],significantly inhibit TXNIP expression
same,"urine glucose, fold lower than in untreated or empagliflozin-treated animals",[9]; STZ mice,more than 10 fold
same,blood glucose control compared to metformin or empagliflozin,"[9]; STZ mice, drinking water",slightly better blood glucose control than metformin or empagliflozin
same,body weight at the end of the experiment,"[9]; STZ mice, vs untreated",higher body weight
same,fasting blood glucose,"[9]; STZ mice, vs untreated",lower fasting blood glucose
same,fasting serum insulin,"[9]; STZ mice, vs untreated",higher; also recorded: almost two-fold elevation
same,serum triglycerides,"[9]; STZ mice, only treatment with this effect",significantly lower serum triglycerides
same,"fasting serum glucagon, fold lower than untreated",[9]; STZ-diabetic mice,3.6 fold
same,effectiveness by oral gavage twice a day,"[9]; STZ-induced diabetes, gavage 12 h apart",confirmed its effectiveness in obesity- as well as STZ-induced diabetes
same,dose-dependence of glucose lowering,[9]; oral gavage twice a day,dose-dependence of the glucose-lowering effects
same,cytotoxicity,[10],no cytotoxicity
same,BCL2L1 expression,[11]; confirmed by qRT-PCR,upregulated
same,CTGF expression,[11]; confirmed by qRT-PCR,upregulated
same,IGF-1R expression,[11]; confirmed by qRT-PCR,upregulated
same,MAFA expression,[11]; confirmed by qRT-PCR,upregulated
same,MLXIPL expression,[11]; confirmed by qRT-PCR,downregulated
same,NLRP1 expression,[11]; confirmed by qRT-PCR,lower expression
same,general transcription,"[11]; three donors, 24 h, RNA sequencing",does not inhibit general transcription
same,calcium channel blocker activity,L-type calcium channels,not a calcium channel blocker
same,TXNIP expression in the context of high glucose,[12],significantly inhibit TXNIP expression
same,hepatocyte glucose output,[13]; [17],no longer able to inhibit hepatocyte glucose output or cAMP production
same,glucose output,"[13]; primary hepatocytes of TXNIP-deficient mice, glucagon present",maintained its ability to block glucose output and glucagon-induced cAMP production
same,basal or stimulated glucose output in the absence of glucagon,"[13]; wild-type primary hepatocytes, 24h, no substrate or lactate",did not affect basal or stimulated glucose output
